Reference: the RNAGym collection of RNA variant scans (doi:10.1126/science.aae0568)
Fewer inactive variants are shown than the library holds.

B1: tRNA (parent)
chain: GUUCCGUUGGCGUAAUGGUAACGCGUCUCCCUCCUAAGGAGAAGACUGCGGGUUCGAGUCCCGUACGGAACG

Variants of: B1
Test: yeast fitness relative to wild type (ratio to wild type); higher = fitter; tRNA-Arg(CCU), competitive growth, 37 C, YPD
Procedure, shortened: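 Gene amplicons from the start population and from each of six end populations were read by 100-nucleotide paired-end sequencing. Those end populations came from pooled Saccharomyces cerevisiae strains carrying tRNA-Arg(CCU) gene variants at the native locus, competed in YPD at 37°C for 24 hours. Fitness relative to wild type was worked out from changes in genotype frequencies. Genotypes needed ≥ 100 starting reads, and estimates < 0.5 were set to 0.5.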

| Variant | yeast fitness |
| --- | --- |
| GUUCCGUUGGCGAAAUGGUAACGCGUCUCCCUCCUAAGGAGAAGAUUGCGGGUUCGAGUCCCGCACGGUACG [U13A C46U U64C A69U] | ≤ 0.5 |
| GUUCCGUUGGCGAAAUGGUAACGCGUCUCCCUCCUAAGGAGAAGACUGAGGGUUCGAGUCCCGUACGGAACG [U13A C49A] | 0.654 |
| GUUCCGUUGGCGAAAUGGUAACGCGUCUCCCUCCUAAGGAGAAGACUGUGGGUUCGAGUCCCGUACGGAACG [U13A C49U] | 1.02 |
| GUUCCGUUGGCGAAAUGGUAACGCGUCUCCCUCCUAAGGAGAAGACUGUGGGUUCGAGUCCCGUCCGGAACG [U13A C49U A65C] | 0.624 |
| GUUCCGUUGGCGAAAUGGUAACGCGUCUCCCUCCUAAGGAGAAGACUGUGGGUCCGAGUCCUGUACGCAACG [U13A C49U U54C C62U G68C] | ≤ 0.5 |
| GUUCCGUUGGCGAAAUGGUAACGCGUCUCCCUCCUAAGGAGAAGACUGCGGGUUAGAGUCCCGUACGGAACG [U13A C55A] | 0.648 |
| GUUCCGUUGGCGAAAUGGUAACGCGUCUCCCUCCUAAGGAGAAGACUGCGGGUUUGAGUCCCGUACGGCACG [U13A C55U A69C] | 0.599 |
| GUUCCGUUGGCGAAAUGGUAACGCGUCUCCCUCCUAAGGAGAAGACUGCGGGUUCGAGUCACGUGCGGAACG [U13A C61A A65G] | 0.544 |
| GUUCCGUUGGCGAAAUGGUAACGCGUCUCCCUCCUAAGGAGAAGACUGCGGGUUCGAGUCGCGUACGCAACG [U13A C61G G68C] | ≤ 0.5 |
| GUUCCGUUGGCGAAAUGGUAACGCGUCUCCCUCCUAAGGAGAAGACUGCGGGUUCGAGUCCGGUACGGGACG [U13A C62G A69G] | 0.571 |
| GUUCCGUUGGCGAAAUGGUAACGCGUCUCCCUCCUAAGGAGAAGACUGCGGGUUCGAGUCCGGUAAGGAACG [U13A C62G C66A] | ≤ 0.5 |
| GUUCCGUUGGCGAAAUGGUAACGCGUCUCCCUCCUAAGGAGAAGACUGCGGGUUCGAGUCCUGUACGGAACG [U13A C62U] | 1.05 |
| GUUCCGUUGGCGAAAUGGUAACGCGUCUCCCUCCUAAGGAGAAGACUGCGGGUUCGAGUCCCGUAUGGAACG [U13A C66U] | 0.857 |
| GUUCCGUUGGCGAAAUGGUAACGCGUCUCCCUCCUAAGGAGAAGACUGCGGGUUCGAGUCCCGUAUGCAACG [U13A C66U G68C] | 0.51 |
| GUUCCGUUGGCGAAAUAGUAACGCGUCUCCCACCUAAGGAGAAGACUGCGGGUUCGAGUCCCGUACGGAACG [U13A G17A U32A] | ≤ 0.5 |
| GUUCCGUUGGCGAAAUGAUAACGCGUCUCCCUCCUAAGGAGAAGACUGCGGGUUCGAGUCCCGUACGGAACG [U13A G18A] | 0.705 |
| GUUCCGUUGGCGAAAUGAUAACGCGUCUCCCUCCUAAGGAGAAGACUGCGGGUUCGAGUCCCGUACGGUACG [U13A G18A A69U] | 0.618 |
| GUUCCGUUGGCGAAAUGCUAACGCGUCUCCCUCCUGAGGACAAGACUGCGGGUUUGAGUCCCGUACGGAACG [U13A G18C A36G G41C C55U] | 0.55 |
| GUUCCGUUGGCGAAAUGCUAACGCGUCUCCCUCCUGAGGACAAGACUGCGGGUUCGAGUCCCGUACAGAACG [U13A G18C A36G G41C G67A] | ≤ 0.5 |

| Variant | yeast fitness |
| --- | --- |
| GUUCCGUUGGCGAAAUGGUAACACGUCUCCCUCCUCAAGAGAAGACUGCGGGUUCGAGUGCGGUACGGAACG [U13A G23A A36C G38A C60G C62G] | 0.557 |
| GUUCCGUUGGCGAAAUGGUAACACGUCUCCCUCCUCAAGAGAAGACUGCGGGUUCGAGUCGCGUACGGAACG [U13A G23A A36C G38A C61G] | ≤ 0.5 |
| GUUCCGUUGGCGAAAUGGUAACCCGUCUCCCUCCUACAGAGAAGACUGCGGGUUCGAGUCCCGUACGGAACG [U13A G23C A37C G38A] | 0.554 |
| GUUCCGUUGGCGAAAUGGUAACCCGUGUCCCUCCUAAGGAGAAGACUGCGGGUUCGAGUCAUGUACGGAACG [U13A G23C C27G C61A C62U] | ≤ 0.5 |
| GUUCCGUUGGCGAAAUGGUAACCCGUGUCCCUCCUAAGGAGAAGACUGCGGGCUCGAGUCCCGUACGGAACG [U13A G23C C27G U53C] | ≤ 0.5 |
| GUUCCGUUGGCGAAAUGGUAACCCGUGUCCCUCCUAAGGAGAAGACUGCGGGCUCGAGUCACGUACGAAACG [U13A G23C C27G U53C C61A G68A] | 0.584 |
| GUUCCGUUGGCGAAAUGGUAACCCGUCUCCCUCCUAAGGAGAAGACUGAGGGUUCGAGUCCCGGACGGAACG [U13A G23C C49A U64G] | ≤ 0.5 |
| GUUCCGUUGGCGAAAUGGUAACCCGUCUCCCGCCUAAGGAGAAGACUGCGGGUUCGACUCACGUUCGGAACG [U13A G23C U32G G58C C61A A65U] | ≤ 0.5 |
| GUUCCGUUGGCGAAAUGGUAACGCCUCUCCCUCCUAAGGAGAAGACUGCGGGUUCGAGUCCCGUACGGAACG [U13A G25C] | 1.04 |
| GUUCCGUUGGCGAAAUGGUAACGCGUCUCCCUCCUAACGAGAAGACUGCGGGUUCGACUCCCGUACGGAACG [U13A G38C G58C] | 0.798 |
| GUUCCGUUGGCGAAAUGGUAACGCGUCUCCCUCCUAAGGAAAAGACUGCGGGUUCGAGUCCCGUACGGAACG [U13A G41A] | 0.714 |
| GUUCCGUUGGCGAAAUGGUAACGCGUCUCCCUCCUAAGGAAAAGACUGCGGGUUCGAGUCCCGUACAGAACG [U13A G41A G67A] | 0.546 |
| GUUCCGUUGGCGAAAUGGUAACGCGUCUCCCUCCUAAGGAAAAGACUGCGGGUUCGAGUCCCGUACGCAACG [U13A G41A G68C] | 0.504 |
| GUUCCGUUGGCGAAAUGGUAACGCGUCUCCCUCCUAAGGAGAAGACUACGGGUUCGAGUCCCGUACGGAACG [U13A G48A] | 1.03 |
| GUUCCGUUGGCGAAAUGGUAACGCGUCUCCCUCCUAAGGAGAAGACUCCGGGUUGGAGUCCCGUACGGAACG [U13A G48C C55G] | 0.554 |
| GUUCCGUUGGCGAAAUGGUAACGCGUCUCCCUCCUAAGGAGAAGACUCCGGGUUGGAGUCCCGUAAGGAACG [U13A G48C C55G C66A] | 0.584 |
| GUUCCGUUGGCGAAAUGGUAACGCGUCUCCCUCCUAAGGAGAAGACUGCCGGUUCGAGUCCCGUACGGAACG [U13A G50C] | 0.653 |
| GUUCCGUUGGCGAAAUGGUAACGCGUCUCCCUCCUAAGGAGAAGACUGCCGGUUCGAGUCCCGUACGGAUCG [U13A G50C A70U] | ≤ 0.5 |
| GUUCCGUUGGCGAAAUGGUAACGCGUCUCCCUCCUAAGGAGAAGACUGCCGGUUCGAGACCCGUACGGAACG [U13A G50C U59A] | 0.594 |
